In ChEMBL document CHEMBL5113551, “Fragment-Based Dynamic Combinatorial Chemistry for Identification of Selective α-Glucosidase Inhibitors” (ACS Med Chem Lett, 2022):

Legend:
[1] = Inhibition of alpha glucosidase (unknown origin); set-up: species or system Homo sapiens
[2] = target: T1, Alpha amylase (Homo sapiens, UniProt P0DUB6); experiment: Inhibition of alpha-amylase (unknown origin)
T1 sequence (P0DUB6 whole entry): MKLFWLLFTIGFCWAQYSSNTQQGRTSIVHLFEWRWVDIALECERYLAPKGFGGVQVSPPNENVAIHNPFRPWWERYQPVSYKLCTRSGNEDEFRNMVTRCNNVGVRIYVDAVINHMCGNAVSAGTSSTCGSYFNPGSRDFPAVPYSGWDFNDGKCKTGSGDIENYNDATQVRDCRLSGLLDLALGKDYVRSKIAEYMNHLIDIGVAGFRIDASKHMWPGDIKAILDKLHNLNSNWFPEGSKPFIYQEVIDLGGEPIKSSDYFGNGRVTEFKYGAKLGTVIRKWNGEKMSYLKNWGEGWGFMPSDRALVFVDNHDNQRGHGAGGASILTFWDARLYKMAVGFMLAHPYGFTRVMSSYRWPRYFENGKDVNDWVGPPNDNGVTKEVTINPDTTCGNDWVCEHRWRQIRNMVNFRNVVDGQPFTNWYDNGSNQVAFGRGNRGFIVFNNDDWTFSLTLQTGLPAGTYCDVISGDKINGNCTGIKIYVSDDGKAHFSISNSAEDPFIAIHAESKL

[3] = Cytotoxicity against human HepG2 cells assessed as reduction in cell viability incubated for 24 hrs by CCK8 assay; assay type: toxicity, cell-based
[4] = organism: Homo sapiens; experiment: Non-competitive inhibition of alpha glucosidase (unknown origin) using pNPG as substrate by Dixon plot analysis
Outline: (§1)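 Inhibition kinetics used a slightly modified, previously described method. Reciprocal velocity was plotted against inhibitor concentration at several fixed substrate concentrations (Dixon plot). The competitive constant (Ki) and noncompetitive constant (αKi) were read from this plot.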

[5] = Competitive inhibition of alpha glucosidase (unknown origin) using pNPG as substrate by Dixon plot analysis; set-up: species or system Homo sapiens; outline: as §1
[6] = organism: Homo sapiens; experiment: Mixed type of inhibition of alpha glucosidase (unknown origin) using pNPG as substrate by Lineweaver-Burk plot analysis
Outline: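 Reaction velocity was measured across a range of substrate concentrations at several inhibitor concentrations. The data were plotted as 1/V versus 1/[S] and fitted linearly (Lineweaver–Burk). The quadrant where the lines intersect assigned the inhibition type, and the enzyme Km was derived from the same plot.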

| IC50 [1] | IC50 [2] | alphaKi [4] | Ki [5] | Km [6] | SMILES | CC50 at 24 h [3] |
| --- | --- | --- | --- | --- | --- | --- |
| 8.06 µM |  |  |  |  | C[C@H]1O[C@H](O[C@H]2[C@H](O)[C@@H](O)[C@@H](O[C@H]3[C@H](O)[C@@H](O)C(O)O[C@@H]3CO)O[C@@H]2CO)[C@H](O)[C@@H](O)[C@@H]1N[C@H]1C=C(CO)[C@@H](O)[C@H](O)[C@H]1O (some centres not stated) [ACARBOSE] |  |
| 168 µM | > 200 µM |  |  |  | Cc1ccc(S(=O)(=O)Oc2ccc(/C=N/NC(=O)c3nc4ccccc4[nH]3)cc2)cc1 |  |
| 6.49 µM | 128.1 µM |  |  |  | O=C(N/N=C/c1coc2ccccc2c1=O)c1cc2ccccc2[nH]1 | > 200 µM |
| 32.5 µM | > 200 µM |  |  |  | O=C(N/N=C/c1coc2ccccc2c1=O)c1nc2ccccc2[nH]1 | > 200 µM |
| 2.52 µM | > 200 µM | 2.75 µM | 1.98 µM | 930 µM | Cc1ccc2occ(/C=N/NC(=O)c3cc4ccccc4[nH]3)c(=O)c2c1 | > 200 µM |
| 22.6 µM | 151.46 µM |  |  |  | O=C(N/N=C/c1coc2ccc(O)cc2c1=O)c1cc2ccccc2[nH]1 | > 200 µM |
| > 200 µM | > 200 µM |  |  |  | Cc1ccc(S(=O)(=O)Oc2ccc(/C=N/NC(=O)Cc3ccccn3)cc2)cc1 |  |
| > 200 µM | > 200 µM |  |  |  | Cc1ccc(S(=O)(=O)Oc2ccc(/C=N/NC(=O)c3ccc(O)cc3)cc2)cc1 |  |
